Compound activity as filed in PubChem.
STAT1 blocker – inhibitors of IFN-gamma induced STAT1 signaling; 200,000 tested, 0.35% active; NIH 3T3 STAT1-luciferase reporter, luminescence; AID 920; inhibition, % at 5.5 µM;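 active = inhibition above a set limit, the mean inhibition across all tested compounds plus 3 SD, cut at about 34% in these data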;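 note: 0% = IFN-gamma with DMSO and 100% = IFN-gamma with 300 µM nifuroxazide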
STAT1 act – activators of IFN-gamma induced STAT1 signaling | activation (% of control), % at 5.5 µM | 200,000 tested, 2.6% active | NIH 3T3 STAT1-luciferase reporter, luminescence; 100% = IFN-gamma alone, no compound;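 active = activation above the screen-wide mean activation plus 3 SD, cut at about 130% in these data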;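 note: raw ratio to IFN-gamma control signal so 100% means no change and 0% no light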
STAT3 act – increases IL-6 driven STAT3 reporter signal; activation (% of control), % at 5.6 µM; 190,000 tested, 0.91% active; U3A cells, IL-6 STAT3-luciferase reporter, luminescence; 100% = signal with IL-6 EC80 alone;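 active = activation above the screen-wide mean of compound activation plus 3 SD, cut at about 130% in these data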;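 note: 0% = background luminescence of wells with medium and substrate only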
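Material: human STAT1-deficient U3A cells with stable STAT3-luciferase reporter / Probe or stimulus: IL-6 stimulus at 33 ng/mL final / Schedule: 1 h compound pre-exposure, 6 h IL-6 stimulation, 37 °C / Technique: luminescence / Read-out basis: percent of IL-6-only median luminescence / Control set: IL-6-only high control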
STAT3 blocker – reduces IL-6 driven STAT3 reporter signal. inhibition, % at 5.5 µM. AID 862. 190,000 tested, 0.89% active. U3A cells, IL-6 STAT3-luciferase reporter, luminescence; host cell line lacks STAT1;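 active = inhibition above the mean inhibition across all screened compounds plus 3 SD, cut at about 44% in these data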;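 note: 0% = DMSO only wells and 100% = 100 µM nifuroxazide control wells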
APP 5'UTR act – APP 5'UTR luciferase reporter activation; SH-SY5Y APP 5'UTR luciferase reporter, luminescence; zero percent = DMSO vehicle wells; activation, % at 2 µM; 190,000 tested, 1% active; AID 1276;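 active = activation above a set limit, based on mean plus 3 SD of controls, cut at about 140% in these data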
NF-kB expr up – NF-kB expression increase, human neuronal cells | fold change at 12.5 µM | NF-kB reporter expression; stronger effect = higher value | 190,000 tested, 1.6% active; in the data active = fold change above about 3.3
Active calls of the source: *; . = no result given. The list is not random: actives were taken first. Their share in the collection is about 4.9%.

SMILES	STAT1 blocker	STAT1 act	STAT3 act	STAT3 blocker	APP 5'UTR act	NF-kB expr up
COc1cccc(/C=C/C(=O)N2CCN(c3n[nH]c(=O)[nH]c3=O)CC2)c1OC	0	98	104	5	20	1.4
CC(C)Cn1c2c(c(O)c(C(=O)Nc3ccc(F)cc3)c1=O)CCCC2	-2	102	101	2	12	1.2
C/C(=N/N=C/c1ccc(N(C)C)cc1)c1ccccc1	-37	133*	100	0	189*	1.7
CN(C(=O)C1CCOC1)c1nnc(-c2ccccn2)s1 (configuration not stated)	-34	132*	87	19	13	1.9
CCC(=O)NC(=S)Nc1ccc(-c2nc3ccc(C)cc3s2)cc1	-25	122	106	-5	132	1.4
Cc1ccccc1OCc1csc(N)n1	-4	104	88	15	-2	1.2
Cc1ccccc1Nc1nn2c(=O)c3ccccc3nc2s1	-41	138*	95	8	72	1.4
Cc1[nH]c2ccccc2c1C(=O)CSC(=S)N1CCCCC1	-48	144*	109	-7	53	1.9
NNC(=O)c1cc2ccccc2[nH]1	8	92	115	-15	-90	1.3
Cc1ccc(-n2nc(C)c3c2OC(N)=C(C#N)C3c2ccco2)cc1 (configuration not stated)	-2	102	140*	-36	6	1.1
O=C(c1ccc2c(c1)OCCO2)N1CCN(c2ccc([N+](=O)[O-])cc2)CC1	3	96	101	0	-15	1.2
Nc1ccccc1SCc1cn2ccccc2n1	-50	146*	95	10	88	1
COc1ccccc1C(=O)NNC(=O)c1ccccc1F	-43	138*	133	-42	60	2.1
Fc1ccc(/C=N/Nc2ccccn2)cc1	-19	117	97	1	49	2
Brc1ccccc1-c1nnc(SCc2nc3ccccc3s2)o1	-40	136*	143*	-50	81	1.2
Cc1cc(N)n2ncc(-c3ccccc3)c2n1	-55	150*	122	-16	86	3.1
Cc1ccc(C)c(NC(=O)c2ccc3ccccc3n2)c1	-26	124	124	-28	70	8.5*
O=c1cccc2n1Cc1cc3ccccc3nc1-2	-38	135*	94	4	67	3.1
Cc1cc(O)c(NC(=O)c2cc([N+](=O)[O-])ccc2Cl)cc1C	-8	106	134*	-40	-11	1.5
O=C(NNC(=S)Nc1ccccc1)c1cccs1	-32	130*	104	-6	66	2.5
Cc1cc(NC(=O)C2CCCO2)ccc1Br (configuration not stated)	-6	103	86	21	19	0.95
CCC(=O)Nc1ccc(NC(=O)/C=C/c2ccc(Cl)cc2)cc1	-1	101	99	0	3	1.3
O=C1N/C(=C/c2ccc(N3CCOCC3)o2)C(=O)N1c1cccc(Cl)c1	-32	130*	93	17	-76	1.6
CC(=O)Nc1ccc(NC(=O)CN(c2cc(Cl)ccc2Cl)S(C)(=O)=O)cc1	3	97	110	-5	31	.
CCC1(C)N=C(c2ccc3c(c2)OCO3)CC(c2ccccc2O)N1 (configuration not stated)	7	93	144*	-44	71	2.2
SMILES	STAT1 blocker	STAT1 act	STAT3 act	STAT3 blocker	APP 5'UTR act	NF-kB expr up
Cn1c(CSCc2ccc(Cl)cc2)n[nH]c1=S	3	96	97	11	18	1
O=C(Nc1ccc2nn(-c3ccccc3)nc2c1)c1cccnc1	-27	124	90	15	51	1.3
CC(C)(C)NC(=O)COC(=O)CCC(=O)c1cccs1	-7	104	98	4	12	1
Cc1noc(NC(=O)c2ccccc2C(F)(F)F)c1C#N	3	97	100	4	-13	1.9
Nc1ccc(Oc2ccc(Br)cc2)cc1	0	100	90	14	-12	3.5*
O=c1c2c(nc3cc(-c4ccccc4)[nH]n13)CCS2	-18	116	111	-13	113	7.7*
CC(C)c1csc(CN2CCC(CO)(Cc3cccc(F)c3)CC2)n1	4	95	100	4	11	0.97
COc1ccc(C(=O)Nc2ccc(NC(=O)c3cccs3)cc2)cc1Cl	-4	103	90	14	0	1.1
CCOc1cccc2c1OC(c1cc(OC)c(OC)c(OC)c1)N1N=C(c3ccc(C)o3)CC21 (configuration not stated)	12	89	104	-3	137*	0.82
Cc1nc2sc3c(c2c(=O)[nH]1)CCC3	-7	107	98	9	-10	1.2
CC(=O)N=Nc1[nH]c(N)c2ccccc12	2	97	101	3	-5	1.6
O=C(Nc1ccccn1)c1ccco1	-16	114	102	2	15	1.3
O=C1c2cccc3c([N+](=O)[O-])ccc(c23)C(=O)N1Cc1cccnc1	-6	106	104	4	-82	3.8*
Cc1ccc(COc2ccc(Br)cc2/C=N/O)cc1	-39	135*	89	19	78	3.1
CC(C)C(=O)N/N=C/c1ccc(OCc2ccccc2)cc1	4	96	104	6	7	1.3
CC(/C=C/c1ccccc1F)=N\NC(=O)C(C)C	-10	109	107	-5	17	1.8
Cc1cc2nc(N)sc2cc1C	-5	104	90	10	73	2.6
Cc1cc(NC(=O)CSc2nncn2N)no1	-2	102	97	14	-23	1.2
O=C1NC2(CCCCC2)C(=O)N1/N=C/c1ccccc1Br	-32	131*	107	1	6	2
CCN(CC)CCNC(=S)Nc1ccc(F)cc1	-7	105	99	3	-3	1
COc1ccc(C2=Nn3c(nnc3-c3ccncc3)SC2)cc1OC	23	79	127	-24	-9	0.3
COc1ccc(N(CCC#N)S(=O)(=O)c2cccc3nsnc23)cc1	3	97	104	4	3	1.2
COC(=O)c1ccccc1NC(=O)C(=O)NCc1ccncc1	-6	103	98	7	13	0.94
CCOC(=O)C1(CCOC)CCN(Cc2ccc(C3CCCCO3)s2)CC1 (configuration not stated)	1	98	110	-6	-20	.
CN(C)c1nc(Cl)nc(N(C#N)CCOc2ccccc2)n1	-1	100	94	18	11	1.1
CN(Cc1cccs1)C(=O)CCCc1c[nH]c2ccccc12	-34	130*	90	18	58	1
O=C(NCCSc1ccccc1)c1ccccc1	-46	142*	102	0	171*	4.7*
Cc1cc(-c2nc3ncccc3o2)ccc1N	-42	139*	80	27	43	1.8
